Screening data (PubChem)
A selection: hits, their analogues and other compounds. The true share with any hit is near 3.3%.
M18AAP inhibitor = PfM18AAP enzyme inhibition; 290,000 compounds, 1.2% hits; inhibition, % at 7.35 µM; recombinant PfM18AAP, H-Glu-NHMec fluorogenic cleavage;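 active means inhibition above the campaign mean inhibition over all tested compounds plus 3 SD, cut at about 28% in these data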
sPLA2-III inh = Inhibits HGIII-sPLA2 liposome hydrolysis, primary screen; Q9NZ20; QFRET BODIPY PC-A2 liposome hydrolysis, fluorescence; inhibition, % at 12.2 µM; 370,000 compounds, 0.56% hits; AID 743126;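 active means inhibition above mean plus 3 SD of compounds lying within the high and low control bounds, cut at about 19% in these data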
CendR NRP1 mod = alters CendR peptide binding to human NRP-1; inhibition, % at 25 µM; AID 602438; 360,000 compounds, 0.85% hits; FAM-RPARPAR peptide binding to NRP-1, fluorescence polarization; O14786;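 active means inhibition or corrected inhibition above about 18%, plus a signal ratio from 0.5 to 1.5, limit read from the data, passing the limit was not always enough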
Hep lipid drop = modulators of hepatic lipid droplet formation; AML12 mouse hepatocytes, oleate lipid droplets, BODIPY imaging; inhibition, % at 6.5 µM; 240,000 compounds, 0.4% hits;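 active means lipid droplet intensity inhibited by at least 50%, with more than 500 cells counted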
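Test system: AML12 mouse liver cells; schedule: overnight exposure; technique: high-content imaging of BODIPY-stained droplets and DAPI nuclei; read-out: % inhibition of corrected integrated BODIPY droplet signal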
Arrestin-AP2 inh = human beta-arrestin and AP2 interaction inhibition; 340,000 compounds, 0.31% hits; inhibition, % at 10 µM; AID 504490; FITC-arrestin peptide / GST-AP2 beads, flow cytometry; AP2 beta2 appendage carries R879A mutation;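 active means inhibition above a set limit, near 3 SD of compounds lacking own fluorescence, cut at about 54% in these data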
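System: GST-AP2 R879A glutathione beads. Medium: PBS with 0.05% Tween 20 and 0.1% BSA. Also added: FITC-arrestin peptide, 50 nM. Incubation: 12 min plus 1 h, RT. Measured by: high-throughput flow cytometry of beads, ex 488, em 535 nm. Evaluation: percent drop in bead-associated FITC signal.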
m5-HT2A agonist = mouse HTR2A agonism via beta-arrestin recruitment | CHO-K1 mHTR2A beta-arrestin complementation, luminescence; percent of 30 µM serotonin response | 360,000 compounds, 0.66% hits | activation, % at 7.6 µM | P35363;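 active means activation above a run cutoff, the mean activation of all tested compounds plus 3 SD, cut at about 14% in these data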
Target sequence (P35363 whole entry, looked up): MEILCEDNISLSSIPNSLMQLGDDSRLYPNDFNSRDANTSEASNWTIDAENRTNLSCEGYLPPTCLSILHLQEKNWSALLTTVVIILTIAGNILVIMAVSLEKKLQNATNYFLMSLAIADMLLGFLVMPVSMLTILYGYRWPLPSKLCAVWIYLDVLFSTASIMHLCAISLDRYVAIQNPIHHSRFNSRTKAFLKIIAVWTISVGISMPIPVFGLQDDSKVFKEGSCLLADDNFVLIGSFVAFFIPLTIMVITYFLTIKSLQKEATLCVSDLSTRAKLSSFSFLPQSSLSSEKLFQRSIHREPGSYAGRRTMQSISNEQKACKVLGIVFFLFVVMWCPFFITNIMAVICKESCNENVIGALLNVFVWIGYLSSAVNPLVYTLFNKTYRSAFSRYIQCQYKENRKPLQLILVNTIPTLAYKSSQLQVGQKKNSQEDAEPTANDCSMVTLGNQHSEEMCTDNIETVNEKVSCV
sPLA2 confirm = human GIII-sPLA2 inhibition, confirmation | shares compounds with sPLA2-III inh | recombinant hGIII-sPLA2, BODIPY PC-A2 QFRET fluorescence | inhibition, % at 12.2 µM | 2,000 compounds, 34% hits;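 active means mean inhibition across triplicates above the hit cutoff set in the earlier primary screen, cut at about 19% in these data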
BODIPY interf = 535nm fluorescence interference, HGIII-sPLA2 counter-screen; shares compounds with sPLA2-III inh; BODIPY FL product fluorescence interference, QFRET; inhibition, % at 12.2 µM; 2,000 compounds, 8.5% hits;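 active means average inhibition above the solvent-only control mean plus 3 SD, cut at about 6% in these data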
BODIPY interf DR = 535nm optical interference dose response, HGIII-sPLA2 counter-screen | shares compounds with sPLA2-III inh | BODIPY FL product fluorescence interference, cell-free | IC50, µM | 240 tested, under 10 active | AID 743455;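 active means IC50 at or below 10 µM; inactive means IC50 above 10 µM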
Large screens that a line does not name were inactive (follow-up assays come after a bar, where shown); ! = a repeat was not active.

COc1ccc(CCNC(=O)c2cnc3ccccn3c2=O)cc1	sPLA2-III inh 21 (no result: Hep lipid drop) | sPLA2 confirm inactive | BODIPY interf inactive
CCOC(=O)C(=NC(C)CC)NNc1cccc(C(F)(F)F)c1 (configuration not stated)	sPLA2-III inh 24 | sPLA2 confirm 35 | BODIPY interf inactive | BODIPY interf DR inactive
O=C(NCC1CCCO1)C(=O)NCC(c1ccco1)N1CCN(c2ccc(F)cc2)CC1 (configuration not stated)	sPLA2-III inh 21 | sPLA2 confirm inactive | BODIPY interf inactive
CC(C)(C)c1ccc(OCC(O)CN2CCN(c3ccccn3)CC2)cc1 (configuration not stated)	none
O=C(CSCc1c(F)cccc1Cl)NNC(=S)NC1CCCCC1	sPLA2-III inh 21 | sPLA2 confirm inactive | BODIPY interf inactive
COC(=O)[C@]12C[C@H](CC(=O)NCCCN3CCCC3=O)C(=O)N(Cc3cccc4ccccc34)C1=C[C@H](C1CCCC1)O[C@@H]2C	none (no result: M18AAP inhibitor, CendR NRP1 mod, Hep lipid drop, Arrestin-AP2 inh, m5-HT2A agonist)
COC(=O)[C@]12C[C@H](CC(=O)NCc3cccc4ccccc34)C(=O)N(CCc3ccc(OC)c(OC)c3)C1=C[C@H](C(C)(C)C)O[C@@H]2C	none (no result: M18AAP inhibitor, CendR NRP1 mod, Hep lipid drop, Arrestin-AP2 inh, m5-HT2A agonist)
CCC(=O)N(CC(=O)Nc1sc(C)c(C)c1C(N)=O)C1CCCCC1	sPLA2-III inh 19 | sPLA2 confirm inactive | BODIPY interf inactive
Cc1ccc(NC(=O)/C=C\C(=O)O)c([N+](=O)[O-])c1	sPLA2-III inh 21 | sPLA2 confirm inactive | BODIPY interf inactive
O=C(CNc1ccc(Cl)cc1)NNC(=S)NCc1ccccc1	sPLA2-III inh 25 | sPLA2 confirm 38 | BODIPY interf inactive | BODIPY interf DR inactive
CCCC(=O)N1CCOCC1c1cc(C(=O)Nc2ccccc2)no1 (configuration not stated)	none (no result: M18AAP inhibitor, Hep lipid drop, Arrestin-AP2 inh)
OC(c1ccccc1)c1ccccc1CN1CCCNC1=S (configuration not stated)	sPLA2-III inh 19 (no result: M18AAP inhibitor, Hep lipid drop, Arrestin-AP2 inh) | sPLA2 confirm inactive | BODIPY interf inactive
CC(C)NC(=O)c1ccccc1NC(=O)/C=C/c1cccc([N+](=O)[O-])c1	sPLA2-III inh 23 | sPLA2 confirm inactive | BODIPY interf inactive
O=C(c1cc(C2CC2)on1)N1CCCC(N2CCN(c3ccc(F)cc3)CC2)C1 (configuration not stated)	none
CCOCCCNC(=S)Nc1ccc(Br)cc1Cl	sPLA2-III inh 20 | sPLA2 confirm inactive | BODIPY interf inactive
NC(=S)Nc1ccc(Cl)c(Cl)c1	none
CCC1S/C(=N/N=C/c2ccco2)N(Cc2ccccc2C)C1=O (configuration not stated)	none
O=[N+]([O-])c1ccc(O)c(/C=N/NC(=S)Nc2ccc(Cl)cc2Cl)c1	sPLA2-III inh 40 | sPLA2 confirm 31 | BODIPY interf 20
CCCCn1c(N)c(N(CCOC)C(=O)C2CCN(S(=O)(=O)c3ccc(C)cc3)CC2)c(=O)[nH]c1=O	sPLA2-III inh 22 (no result: M18AAP inhibitor, Hep lipid drop) | sPLA2 confirm inactive | BODIPY interf inactive
CC1CCC2(CC1)CCC2NCc1ccc(Cl)c(Cl)c1 (configuration not stated)	none (no result: M18AAP inhibitor, CendR NRP1 mod, Hep lipid drop, Arrestin-AP2 inh, m5-HT2A agonist)
CCOc1ccc(/C=N/Nc2cc(=O)n(C)c(=O)n2C)cc1	sPLA2-III inh 19 | sPLA2 confirm inactive | BODIPY interf inactive
CCOc1ccc(NC(=O)/C=C/c2ccc(OC)cc2)c([N+](=O)[O-])c1	sPLA2-III inh 26 | sPLA2 confirm inactive | BODIPY interf inactive
O=C(O)CCCCCn1c(O)c(C=C2N=c3ccccc3=N2)sc1=S	none
COC(=O)[C@]12C[C@H](CC(=O)NCCC(C)C)C(=O)N(Cc3ccc4c(c3)OCO4)C1=C[C@H](COCc1ccccc1)O[C@@H]2C	none (no result: M18AAP inhibitor, CendR NRP1 mod, Hep lipid drop, Arrestin-AP2 inh, m5-HT2A agonist)
C/C(=N\NC(=O)c1nn(C)c(C)c1Br)c1ccc(NC(=O)c2ccccc2F)cc1	sPLA2-III inh 22 | sPLA2 confirm inactive | BODIPY interf inactive
Cc1c(C(=O)NNC(=S)NCc2ccc(Cl)cc2)oc2ccccc12	sPLA2-III inh 24 | sPLA2 confirm inactive | BODIPY interf 16
O=C(NCCc1ccncc1)Nc1ccc(F)cc1	sPLA2-III inh 20 | sPLA2 confirm inactive | BODIPY interf inactive
O=C(CNc1cccc(Cl)c1)NNC(=S)NCc1ccccc1	sPLA2-III inh 27 | sPLA2 confirm 32 | BODIPY interf inactive | BODIPY interf DR inactive
O=S(=O)(NNc1ncc(C(F)(F)F)cc1Cl)c1ccc(F)cc1F	sPLA2-III inh 27 (no result: M18AAP inhibitor, Hep lipid drop) | sPLA2 confirm 30 | BODIPY interf 29
OC(c1ccccc1)(c1ccccc1)C1CCN(CCCOc2cccc(C(F)(F)F)c2)CC1	none (no result: M18AAP inhibitor, CendR NRP1 mod, Hep lipid drop, Arrestin-AP2 inh, m5-HT2A agonist)
O=C(CCc1ccccc1)NC1CCSC1=O (configuration not stated)	none (no result: Hep lipid drop)
CN(c1ccccc1C(=O)NCc1ccco1)S(C)(=O)=O	none
COc1ccc(NC(=S)NNC(=O)CNc2ccc(Cl)cc2)cc1	sPLA2-III inh 29 | sPLA2 confirm 35 | BODIPY interf 7.4
CCOc1ccccc1N(CC(=O)Nc1ccc(S(=O)(=O)N2CCOCC2)cc1)S(=O)(=O)c1ccc(Cl)cc1	sPLA2-III inh 23 | sPLA2 confirm inactive | BODIPY interf inactive
COc1cc(NS(=O)(=O)c2ccc(-n3cccn3)cc2)cc(OC)c1	none (no result: M18AAP inhibitor, sPLA2-III inh, Hep lipid drop, Arrestin-AP2 inh)
COc1ccc(NC(=O)C2(C)Cc3c(-c4ccc(N(C)C)cc4)ccnc3O2)cn1 (configuration not stated)	none (no result: M18AAP inhibitor, Hep lipid drop, Arrestin-AP2 inh)
O=C(NCc1ccc(Cl)cc1)C(=O)NCC(c1ccco1)N1CCOCC1 (configuration not stated)	sPLA2-III inh 20 | sPLA2 confirm inactive | BODIPY interf inactive
O=C(NCCOc1ccccc1)C1C(=O)Nc2ccccc2C(=O)N1C1CCCCC1 (configuration not stated)	none (no result: M18AAP inhibitor, Hep lipid drop, Arrestin-AP2 inh)
CCC(=O)NC(c1cccs1)c1cc([N+](=O)[O-])c2cccnc2c1OC (configuration not stated)	sPLA2-III inh 19 (no result: M18AAP inhibitor, Hep lipid drop, Arrestin-AP2 inh) | sPLA2 confirm inactive | BODIPY interf inactive
CC(=O)NN1C(=O)/C(=C2/Sc3ccc(Cl)cc3N2C)SC1=S	sPLA2-III inh 20 | sPLA2 confirm inactive | BODIPY interf inactive
COc1cc2c(cc1OC)C(c1cccs1)N(C(=O)c1cccc(S(=O)(=O)N(C)C)c1)CC2 (configuration not stated)	none
COc1ccc(OC)c(C2CC(=O)N3CN(c4ccccc4)CSC3=C2C#N)c1 (configuration not stated)	none (no result: Hep lipid drop)
O=C(NCCOC(=O)c1ccc(C(=O)OCCNC(=O)c2ccccc2)o1)c1ccccc1	none (no result: Hep lipid drop)
CC(=O)OCC1OC(n2cc(F)c(=O)[nH]c2=O)C(OC(C)=O)C1OC(C)=O (configuration not stated)	sPLA2-III inh 19 (no result: M18AAP inhibitor, Hep lipid drop) | sPLA2 confirm inactive | BODIPY interf inactive
COc1ccc(S(=O)(=O)N(C)CC(=O)NCc2ccco2)cc1Cl	none
